Measurements: publication PMC7065888 (Science Advances, 2020)

Key:
recombinant mouse RBP2 = format: binding; conditions: holo-RBP2 incubated with 2 molar excess of compound, room temperature, 15 min
RBP2 = conditions: cited from earlier work
mouse RBP2 = biological target: T1, mouse RBP2 (Mus musculus, UniProt Q08652); format: binding
T1 sequence (Q08652 1-134): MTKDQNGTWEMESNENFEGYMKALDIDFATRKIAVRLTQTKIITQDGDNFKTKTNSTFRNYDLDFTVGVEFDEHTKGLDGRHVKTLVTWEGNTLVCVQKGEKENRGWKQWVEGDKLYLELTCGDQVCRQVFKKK

recombinant apo-RBP2 = format: binding, mouse; conditions: MS/MS-based detection
Summary of the method: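 Purified recombinant mouse RBP2 in apo form was incubated with the test lipid. The protein was then chromatographically repurified to strip unbound ligand, and lipid still associated with the protein was detected by tandem mass spectrometry.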

displacement of retinol from its RBP2 binding pocket (recombinant mouse RBP2)	Compound	further results
–	CC1=C(/C=C/C(C)=C/C=C/C(C)=C/CO)C(C)(C)CCC1 [retinol, all-trans-retinol]	Kd for binding to RBP2 relative to the Kd values reported here for 2-MAG binding (RBP2): two to six times higher
displaced retinol	CCCCCCCC/C=C\CCCCCCCC(=O)OC(CO)CO [2-OG, 2-oleoylglycerol]	Kd (mouse RBP2): 65.4 ± 4.4 nM
displaced retinol	CCCCC/C=C\C/C=C\C/C=C\C/C=C\CCCC(=O)OC[C@@H](O)CO [1-AG, 1-arachidonoylglycerol]	–
displaced retinol	CCCCC/C=C\C/C=C\CCCCCCCC(=O)OC(CO)CO [2-LG, 2-lineoylglycerol]	–
little displacement	CCCCCCCCCCCCCC(=O)NCCO [MEA, N-myristoylethanolamine]	–
–	CC1=C(/C=C/C(C)=C/C=C/C(C)=C/C=O)C(C)(C)CCC1 [retinaldehyde]	Kd for binding to RBP2 relative to the Kd values reported here for 2-MAG binding (RBP2): two to six times higher
displaced retinol	CCCCC/C=C\C/C=C\C/C=C\C/C=C\CCCC(=O)OC(CO)CO [2-AG, 2-arachidonoylglycerol]	ligand bound to RBP2 after chromatographic repurification (recombinant apo-RBP2): remained bound to RBP2; Kd (mouse RBP2): 27.1 ± 2.4 nM

Compound	displacement of retinol from its RBP2 binding pocket (recombinant mouse RBP2)	further results
CCCCC/C=C\C/C=C\CCCCCCCC(=O)NCCO [LEA, N-linoleoylethanolamine]	little displacement	–
CCCCC/C=C\C/C=C\C/C=C\C/C=C\CCCC(=O)NCCO [AEA, N-arachidinoylethanolamine]	little displacement	fold less effective than MAGs in displacing bound retinol from RBP2 (mouse RBP2; fluorescence emission spectra of holo-RBP2): ~ 25 fold
